Laboratory results published in ChEMBL document CHEMBL1145471, “Small molecule regulators of autophagy identified by an image-based high-throughput screen” (Proc Natl Acad Sci U S A, 2007).
Where a SMILES comes first, the peptide text is derived from it. [ ]: non-standard residue; d: D form. Nle = CCCC[C@H](N)C(=O)O

Experiments:
Assay type in all cases: functional
H4 [1] = assay: Increase in light chain 3-GFP+ autophagosome vesicle number per cell in human H4 cells at 6.5 uM after 24 hrs by high throughput fluorescence microscopy relative to control
Summary of the method: (§1)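 H4 cells stably expressing LC3-GFP, kept in DMEM/10% FBS at 37°C, 5% CO2, were seeded in 96-well plates and exposed to compound for 24 h. Cells were then fixed in 4% paraformaldehyde and stained with 3 μg/ml DAPI. Automated fluorescence microscopy scored the number, size and intensity of LC3-GFP spots. Values are percent of DMSO wells, in triplicate, mean ± SD. Rapamycin served as positive control.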

H4 [2] = assay: Increase in light chain 3-GFP+ autophagosome vesicle area per cell in human H4 cells at 6.5 uM after 24 hrs by high throughput fluorescence microscopy relative to control
Summary of the method: (§2)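 H4 cells stably expressing LC3-GFP, seeded in 96-well plates and exposed to compound for 24 h; fixed in 4% paraformaldehyde, nuclei stained with 3 μg/ml DAPI. Automated fluorescence microscopy scored number, size and intensity of LC3-GFP spots; values expressed relative to DMSO-treated wells, rapamycin positive control. Triplicate wells, mean ± SD; experiments repeated three times.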

H4 [3] = assay: Increase in light chain 3-GFP+ autophagosome vesicle intensity per cell in human H4 cells at 6.5 uM after 24 hrs by high throughput fluorescence microscopy relative to control; summary of the method: as §2
H4 [4] = assay: Effect on FYVE-RFP+ vesicle intensity per cell in human H4 cells after 2 hrs relative to control; parameters: concentration or dose not given beside the values
Summary of the method: (§3)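 H4 cells stably expressing FYVE-RFP (H4-FYVE), grown in DMEM with 10% FBS, penicillin/streptomycin and 2 mM L-glutamine at 37°C, 5% CO2, seeded in 96-well plates and exposed to compound. Fixed in 4% paraformaldehyde, nuclei stained with 3 μg/ml DAPI, FYVE-RFP+ vesicles quantified by high-throughput fluorescence microscopy against DMSO control. Triplicate wells, mean ± SD.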

H4 [5] = assay: Effect on FYVE-RFP+ vesicle intensity per cell in human H4 cells after 4 hrs relative to control; parameters: concentration or dose not given beside the values; summary of the method: as §3
H4 [6] = assay: Effect on FYVE-RFP+ vesicle intensity per cell in human H4 cells after 8 hrs relative to control; parameters: concentration or dose not given beside the values; summary of the method: as §3
H4 [7] = assay: Increase in long-lived protein degradation in human H4 cells after 1 hr relative to control; parameters: concentration or dose not given beside the values
H4 [8] = assay: Increase in long-lived protein degradation in human H4 cells after 2 hrs relative to control; parameters: concentration or dose not given beside the values
H4 [9] = assay: Increase in long-lived protein degradation in human H4 cells after 4 hrs relative to control; parameters: concentration or dose not given beside the values
H4 [10] = assay: Increase in long-lived protein degradation in human H4 cells after 24 hrs relative to control; parameters: concentration or dose not given beside the values
H4 [11] = assay: Induction of light chain 3-GFP level in human H4 cells at 6.5 uM after 24 hrs by high throughput fluorescence microscopy relative to control; summary of the method: as §1
H4 [12] = assay: Increase in light chain 3-GFP+ autophagosome vesicle number per cell in human H4 cells at 7.3 uM after 24 hrs by high throughput fluorescence microscopy relative to control; summary of the method: as §1
H4 [13] = assay: Increase in light chain 3-GFP+ autophagosome vesicle area per cell in human H4 cells at 7.3 uM after 24 hrs by high throughput fluorescence microscopy relative to control; summary of the method: as §2
H4 [14] = assay: Increase in light chain 3-GFP+ autophagosome vesicle intensity per cell in human H4 cells at 7.3 uM after 24 hrs by high throughput fluorescence microscopy relative to control; summary of the method: as §2
H4 [15] = assay: Decrease in FYVE-RFP+ vesicle intensity per cell in human H4 cells after 2 hrs relative to control; parameters: concentration or dose not given beside the values; summary of the method: as §3
H4 [16] = assay: Decrease in FYVE-RFP+ vesicle intensity per cell in human H4 cells after 4 hrs relative to control; parameters: concentration or dose not given beside the values; summary of the method: as §3
H4 [17] = assay: Decrease in FYVE-RFP+ vesicle intensity per cell in human H4 cells after 8 hrs relative to control; parameters: concentration or dose not given beside the values; summary of the method: as §3
H4 [18] = assay: Induction of light chain 3-GFP level in human H4 cells at 7.3 uM after 24 hrs by high throughput fluorescence microscopy relative to control; summary of the method: as §1
H4 [19] = assay: Increase in light chain 3-GFP+ autophagosome vesicle number per cell in human H4 cells at 6.3 uM after 24 hrs by high throughput fluorescence microscopy relative to control; summary of the method: as §1
H4 [20] = assay: Increase in light chain 3-GFP+ autophagosome vesicle area per cell in human H4 cells at 6.3 uM after 24 hrs by high throughput fluorescence microscopy relative to control; summary of the method: as §2
H4 [21] = assay: Increase in light chain 3-GFP+ autophagosome vesicle intensity per cell in human H4 cells at 6.3 uM after 24 hrs by high throughput fluorescence microscopy relative to control; summary of the method: as §2
H4 [22] = assay: Induction of light chain 3-GFP level in human H4 cells at 6.3 uM after 24 hrs by high throughput fluorescence microscopy relative to control; summary of the method: as §1
H4 [23] = assay: Increase in light chain 3-GFP+ autophagosome vesicle area per cell in human H4 cells at 5.4 uM after 24 hrs by high throughput fluorescence microscopy relative to control; summary of the method: as §2
H4 [24] = assay: Increase in light chain 3-GFP+ autophagosome vesicle intensity per cell in human H4 cells at 5.4 uM after 24 hrs by high throughput fluorescence microscopy relative to control; summary of the method: as §2
H4 [25] = assay: Increase in light chain 3-GFP+ autophagosome vesicle number per cell in human H4 cells at 5.4 uM after 24 hrs by high throughput fluorescence microscopy relative to control; summary of the method: as §1
H4 [26] = assay: Induction of light chain 3-GFP level in human H4 cells at 5.4 uM after 24 hrs by high throughput fluorescence microscopy relative to control; summary of the method: as §1

SMILES | Activity (H4 [4]) [%] | Activity (H4 [5]) [%] | Activity (H4 [6]) [%] | Activity (H4 [7]) [%] | Activity (H4 [8]) [%] | Activity (H4 [9]) [%] | Activity (H4 [10]) [%] | Activity (H4 [15]) [%] | Activity (H4 [16]) [%] | Activity (H4 [17]) [%] | further results
CCCC[C@@H](C=O)NC(=O)[C@H](CC(C)C)NC(=O)[C@H](CC(C)C)NC(C)=O (Ac-Leu-Leu-[Nle]-aldehyde) | 72.86 | 84.85 | 88.42 | 124.56 | 104.95 | 91.35 | 95.45 | – | – | – | Activity (H4 [1]): 277.88%; Activity (H4 [2]): 362.79%; Activity (H4 [3]): 495.29%; Activity (H4 [11]): 96.31%
CCOC(=O)[C@H]1O[C@@H]1C(=O)N[C@@H](CC(C)C)C(=O)NCCC(C)C [ALOXISTATIN] | – | – | – | 84.82 | 76.35 | 79.98 | 91.33 | 48.31 | 53.97 | 39.61 | Activity (H4 [12]): 169.98%; Activity (H4 [13]): 195.1%; Activity (H4 [14]): 244.88%; Activity (H4 [18]): 119.19%
CCCNC(=O)[C@H]1O[C@@H]1C(=O)N[C@H](C(=O)N1CCC[C@H]1C(=O)OC)[C@@H](C)CC | 65.94 | 79.82 | 86.43 | 115.2 | 110.18 | 81 | 89.11 | – | – | – | Activity (H4 [19]): 197.44%; Activity (H4 [20]): 239.2%; Activity (H4 [21]): 272.48%; Activity (H4 [22]): 132.2%
C/C1=C/C(=O)O[C@@H]2C[C@@H](CC[C@H](C)/C=C\CC1)O[C@@](O)([C@@H]1CSC(=O)N1)C2 [LATRUNCULIN B] | – | – | – | – | – | – | – | – | – | – | Activity (H4 [19]): 263.28%; Activity (H4 [20]): 334.83%; Activity (H4 [21]): 723.64%; Activity (H4 [22]): 27.55%
CC(C)(c1ccc(OCC2CO2)cc1)c1ccc(OCC2CO2)cc1 (stereo not given) | – | – | – | 96.5 | 84.65 | 95.85 | 91.78 | 44.65 | 53.06 | 58.53 | Activity (H4 [12]): 156.58%; Activity (H4 [13]): 175.52%; Activity (H4 [14]): 182.11%; Activity (H4 [18]): 132.48%
N#Cc1cc2c(OCC(O)CN3CCN(C(c4ccccc4)c4ccccc4)CC3)cccc2[nH]1 (stereo not given) | 65.87 | 59.79 | 72.4 | 90.63 | 108.53 | 101.77 | 90.03 | – | – | – | Activity (H4 [23]): 275.43%; Activity (H4 [24]): 329.96%; Activity (H4 [25]): 224.74%; Activity (H4 [26]): 94.7%
COc1ccc2c(c[n+](C)c3c4cc5c(cc4ccc23)OCO5)c1OC.[Cl-] [CHELERYTHRINE CHLORIDE] | – | – | – | 101.43 | 100.4 | 108.72 | 106.48 | 30.83 | 22.01 | 33.84 | Activity (H4 [1]): 195.46%; Activity (H4 [2]): 229.91%; Activity (H4 [3]): 213.88%; Activity (H4 [11]): 110.26%
